In ChEMBL document CHEMBL3872230, “Inhibition of the enzymes in the leukotriene and prostaglandin pathways in inflammation by 3-aryl isocoumarins” (Eur J Med Chem, 2016):
Calls of active or inactive are those of the source. No cut-off for these calls is given here.

T1: Polyunsaturated fatty acid 5-lipoxygenase (Homo sapiens) (UniProt P09917)
T1 sequence (whole entry): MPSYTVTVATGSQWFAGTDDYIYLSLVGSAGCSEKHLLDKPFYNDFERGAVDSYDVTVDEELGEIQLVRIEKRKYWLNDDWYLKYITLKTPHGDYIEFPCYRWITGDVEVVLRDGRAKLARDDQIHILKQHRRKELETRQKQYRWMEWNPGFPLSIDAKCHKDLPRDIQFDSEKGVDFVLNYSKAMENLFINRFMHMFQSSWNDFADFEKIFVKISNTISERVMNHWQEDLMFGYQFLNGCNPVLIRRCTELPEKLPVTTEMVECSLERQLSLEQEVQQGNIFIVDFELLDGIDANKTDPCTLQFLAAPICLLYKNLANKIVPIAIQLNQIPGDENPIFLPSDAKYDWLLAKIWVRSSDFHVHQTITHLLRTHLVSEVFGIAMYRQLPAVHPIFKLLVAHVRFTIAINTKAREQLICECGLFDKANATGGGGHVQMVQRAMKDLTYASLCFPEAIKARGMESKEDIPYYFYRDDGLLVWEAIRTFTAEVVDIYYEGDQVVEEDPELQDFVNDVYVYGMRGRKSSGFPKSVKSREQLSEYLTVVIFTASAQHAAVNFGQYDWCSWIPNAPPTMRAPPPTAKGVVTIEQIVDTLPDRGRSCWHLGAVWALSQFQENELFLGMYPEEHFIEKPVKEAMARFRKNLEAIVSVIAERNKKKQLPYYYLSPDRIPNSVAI

T2: Prostaglandin E synthase (Homo sapiens) (UniProt O14684)
T2 sequence (whole entry): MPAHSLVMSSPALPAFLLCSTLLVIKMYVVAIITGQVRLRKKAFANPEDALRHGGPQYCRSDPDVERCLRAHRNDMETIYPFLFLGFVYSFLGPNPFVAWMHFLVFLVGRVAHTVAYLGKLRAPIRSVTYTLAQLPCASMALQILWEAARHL

T3: Prostaglandin E synthase (Homo sapiens, UniProt O14684)
T3 sequence (O14684 whole entry): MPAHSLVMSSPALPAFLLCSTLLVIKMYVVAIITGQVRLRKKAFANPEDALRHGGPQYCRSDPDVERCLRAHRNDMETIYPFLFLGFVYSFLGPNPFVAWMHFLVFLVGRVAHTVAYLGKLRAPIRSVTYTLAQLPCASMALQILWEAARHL

T4: Polyunsaturated fatty acid 5-lipoxygenase (Homo sapiens, UniProt P09917)
T4 sequence (P09917 whole entry): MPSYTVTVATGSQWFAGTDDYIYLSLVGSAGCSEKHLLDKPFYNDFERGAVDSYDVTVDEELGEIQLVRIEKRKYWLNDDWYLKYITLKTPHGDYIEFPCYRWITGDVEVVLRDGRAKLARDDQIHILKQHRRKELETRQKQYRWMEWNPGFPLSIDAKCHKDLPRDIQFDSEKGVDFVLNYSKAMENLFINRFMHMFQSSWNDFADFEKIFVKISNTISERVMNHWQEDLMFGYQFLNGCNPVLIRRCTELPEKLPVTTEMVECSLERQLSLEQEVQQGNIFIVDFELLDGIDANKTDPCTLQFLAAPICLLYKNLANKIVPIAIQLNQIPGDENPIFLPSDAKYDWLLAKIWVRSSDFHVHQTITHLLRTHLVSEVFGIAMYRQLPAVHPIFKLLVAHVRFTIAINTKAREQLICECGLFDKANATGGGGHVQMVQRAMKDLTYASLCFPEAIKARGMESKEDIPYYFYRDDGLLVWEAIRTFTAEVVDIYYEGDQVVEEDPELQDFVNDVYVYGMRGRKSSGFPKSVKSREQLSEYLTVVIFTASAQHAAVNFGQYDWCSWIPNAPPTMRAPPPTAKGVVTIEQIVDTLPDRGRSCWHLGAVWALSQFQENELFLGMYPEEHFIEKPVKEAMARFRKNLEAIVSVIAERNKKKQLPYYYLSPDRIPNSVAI


Tests used:
[1] = target: T1, Polyunsaturated fatty acid 5-lipoxygenase (Homo sapiens); test: Inhibition of human recombinant 5-LOX expressed in Escherichia coli BL21 assessed as decrease in 5-HPETE production at 50 uM preincubated with enzyme followed by arachidonic acid substrate addition by UV-vis spectrophotometry
[2] = target: T2, Prostaglandin E synthase (Homo sapiens); test: Inhibition of mPGES1 in human HeLa cells assessed as reduction in TNF-alpha induced PGE2 production at 50 uM preincubated for 2 hrs followed by TNF-alpha addition for 24 hrs by ELISA; assay type: cell-based
Method in brief: (§1)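 Read-out was PGE2 released into the HeLa culture supernatant, measured with an ELISA kit.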

[3] = Antioxidant activity assessed as DPPH radical scavenging activity at 50 uM after 30 mins; assay type: functional
[4] = Cytotoxicity against human HeLa cells assessed as cell proliferation at 50 uM after 24 hrs by MTT assay; assay type: toxicity, cell-based; conditions: read-out: Activity
Prostaglandin E synthase = target: T3, Prostaglandin E synthase; test: Inhibition of mPGES1 in human HeLa cells assessed as reduction in TNF-alpha induced PGE2 production preincubated for 2 hrs followed by TNF-alpha addition for 24 hrs by ELISA; assay type: cell-based; method in brief: as §1
[5] = target: T4, Polyunsaturated fatty acid 5-lipoxygenase; test: Inhibition of human recombinant 5-LOX expressed in Escherichia coli BL21 assessed as decrease in 5-HPETE production preincubated with enzyme followed by arachidonic acid substrate addition by UV-vis spectrophotometry
[6] = target: T5, Prostaglandin E synthase/G/H synthase 2 (Homo sapiens) (UniProt P35354+O14684); test: Inhibition of COX-2/mPGES1 in human HeLa cells assessed as reduction in TNF-alpha induced PGE2 production at 50 uM after 15 mins followed by ELISA; assay type: cell-based
Method in brief: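 TNF-treated HeLa cells were exposed to compound for 15 min without added arachidonic acid. PGE2 released into the culture supernatant was measured by ELISA.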

[7] = target: T5, Prostaglandin E synthase/G/H synthase 2 (Homo sapiens); test: Inhibition of COX-2/mPGES1 in human HeLa cells assessed as reduction in TNF-alpha induced PGE2 production at 50 uM preincubated for 15 mins followed by arachidonic acid addition for 15 mins by ELISA; assay type: cell-based
Method in brief: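 HeLa cells primed with TNF at 50 ng/ml to induce mPGES1, then exposed to compound for 15 min, then challenged with exogenous arachidonic acid for a further 15 min. PGE2 released into the culture supernatant was quantified by ELISA.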

HeLa [8] = test: Inhibition of COX-2 mRNA expression in human HeLa cells at 50 uM by RT-PCR method; assay type: functional, cell-based
Method in brief: (§2)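 Real-time PCR on treated HeLa cells. mRNA levels were normalized to untreated cells and to β-actin, and significance was assessed by 2-way ANOVA.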

HeLa [9] = test: Increase in IFN-gamma mRNA expression in human HeLa cells at 50 uM by RT-PCR method relative to control; assay type: functional; method in brief: as §2
HeLa [10] = test: Inhibition of mPGES1 mRNA expression in human HeLa cells at 50 uM by RT-PCR method; assay type: functional, cell-based; method in brief: as §2
HeLa [11] = test: Increase in IL-6 mRNA expression in human HeLa cells at 50 uM by RT-PCR method relative to control; assay type: functional; method in brief: as §2
HeLa [12] = test: Increase in TGF-beta3 mRNA expression in human HeLa cells at 50 uM by RT-PCR method relative to control; assay type: functional; method in brief: as §2
HeLa [13] = test: Increase in NFkappaB mRNA expression in human HeLa cells at 50 uM by RT-PCR method relative to control; assay type: functional; method in brief: as §2
[14] = target: T1, Polyunsaturated fatty acid 5-lipoxygenase (Homo sapiens); conditions: 10 uM
[15] = substrate: O=c1oc(-c2ccc(O)c(O)c2)cc2ccccc12; conditions: Homo sapiens; 10 uM
[16] = substrate: O=c1oc(-c2ccc(O)c(O)c2)cc2ccccc12; conditions: Homo sapiens; 50 uM
[17] = substrate: O=c1oc(-c2ccc(O)c(O)c2)cc2ccccc12; conditions: Homo sapiens; 10 uM; remark: listed apart in the source
[18] = substrate: O=c1oc(-c2ccc(O)c(O)c2)cc2ccccc12; conditions: Homo sapiens; 50 uM; remark: listed apart in the source
[19] = substrate: COc1cc(-c2cc3cccc(O)c3c(=O)o2)cc(OC)c1OC; conditions: Homo sapiens; 10 uM
[20] = substrate: COc1cc(-c2cc3cccc(O)c3c(=O)o2)cc(OC)c1OC; conditions: Homo sapiens; 30 uM
[21] = substrate: COc1cc(-c2cc3cccc(O)c3c(=O)o2)cc(OC)c1OC; conditions: Homo sapiens; 10 uM; remark: listed apart in the source
[22] = substrate: COc1cc(-c2cc3cccc(O)c3c(=O)o2)cc(OC)c1OC; conditions: Homo sapiens; 30 uM; remark: listed apart in the source

T5 sequence (P35354 whole entry, looked up, one chain of several): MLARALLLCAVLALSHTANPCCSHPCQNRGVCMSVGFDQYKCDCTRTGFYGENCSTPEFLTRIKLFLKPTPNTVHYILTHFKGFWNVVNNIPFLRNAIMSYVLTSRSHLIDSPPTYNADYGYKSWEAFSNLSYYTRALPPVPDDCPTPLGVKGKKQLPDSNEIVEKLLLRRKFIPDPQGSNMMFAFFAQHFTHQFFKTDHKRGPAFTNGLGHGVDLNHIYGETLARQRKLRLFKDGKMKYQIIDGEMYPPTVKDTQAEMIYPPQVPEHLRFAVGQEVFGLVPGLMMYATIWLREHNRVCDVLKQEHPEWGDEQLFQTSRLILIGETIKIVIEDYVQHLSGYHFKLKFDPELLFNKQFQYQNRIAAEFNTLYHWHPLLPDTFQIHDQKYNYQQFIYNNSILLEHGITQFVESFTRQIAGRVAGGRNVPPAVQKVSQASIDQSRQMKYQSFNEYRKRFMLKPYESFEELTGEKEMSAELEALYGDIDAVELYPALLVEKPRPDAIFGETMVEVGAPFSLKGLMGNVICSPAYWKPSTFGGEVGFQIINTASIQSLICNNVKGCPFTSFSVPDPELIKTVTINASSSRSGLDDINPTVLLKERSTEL

Molecule | inhibition [1] [%] | inhibition [2] [%] | Activity [3] [%] | viability at 24 h, 50 µM [4] [%] | further results
O=c1oc(-c2ccccc2)cc2cccc(O)c12 | 55.3 | 60 | 13.4 | 75.6 | –
O=c1oc(-c2ccc(O)cc2)cc2cccc(O)c12 | 36.4 | 74 | 12.6 | 70.6 | IC50 (Prostaglandin E synthase): 7.1 µM
O=C1O[C@H]([C@@H](O)CO)C(O)=C1O | – | – | 82.2 | – | –
COc1ccc(-c2cc3ccccc3c(=O)o2)cc1O | 65.9 | 18 | 20 | 70.5 | IC50 (Prostaglandin E synthase): 9.7 µM
CC(c1cc2ccccc2s1)N(O)C(N)=O (centres undefined) [ZILEUTON] | – | 50 | 33.6 | 78 | –
O=c1oc(-c2ccccc2)cc2ccccc12 | 50 | 75 | 14 | 76.7 | IC50 (Prostaglandin E synthase): 9.5 µM
O=c1oc(-c2ccc(O)cc2)cc2ccccc12 | 34.1 | 65 | 17 | 81.4 | –
O=c1oc(-c2ccc(O)c(O)c2)cc2ccccc12 | 84.1 | 78 | 53 to 53.2 | 78.7 | IC50 [5]: 4.6 µM; inhibition [6]: 76%; inhibition [7]: 44%; inhibition (HeLa [8]): Active; fold change (FC) (HeLa [9]): 5.6; inhibition (HeLa [10]): Active; fold change (FC) (HeLa [11]): 1; fold change (FC) (HeLa [12]): 1; fold change (FC) (HeLa [13]): 1
COc1cc(O)c2c(=O)oc(-c3ccccc3)cc2c1 | 49.2 | 54 | 16.6 | 78.1 | –
Polyunsaturated fatty acid 5-lipoxygenase (Homo sapiens), P09917 (protein) MPSYTVTVATGSQWFAGTDDYIYLSLVGSAGCSEKHLLDKPFYNDFERGAVDSYDVTVDEELGEIQLVRIEKRKYWLNDDWYLKYITLKTPHGDYIEFPCYRWITGDVEVVLRDGRAKLARDDQIHILKQHRRKELETRQKQYRWMEWNPGFPLSIDAKCHKDLPRDIQFDSEKGVDFVLNYSKAMENLFINRFMHMFQSSWNDFADFEKIFVKISNTISERVMNHWQEDLMFGYQFLNGCNPVLIRRCTELPEKLPVTTEMVECSLERQLSLEQEVQQGNIFIVDFELLDGIDANKTDPCTLQFLAAPICLLYKNLANKIVPIAIQLNQIPGDENPIFLPSDAKYDWLLAKIWVRSSDFHVHQTITHLLRTHLVSEVFGIAMYRQLPAVHPIFKLLVAHVRFTIAINTKAREQLICECGLFDKANATGGGGHVQMVQRAMKDLTYASLCFPEAIKARGMESKEDIPYYFYRDDGLLVWEAIRTFTAEVVDIYYEGDQVVEEDPELQDFVNDVYVYGMRGRKSSGFPKSVKSREQLSEYLTVVIFTASAQHAAVNFGQYDWCSWIPNAPPTMRAPPPTAKGVVTIEQIVDTLPDRGRSCWHLGAVWALSQFQENELFLGMYPEEHFIEKPVKEAMARFRKNLEAIVSVIAERNKKKQLPYYYLSPDRIPNSVAI | – | – | – | – | Vmax [15]: 0.93 nmol/min; Vmax [16]: 0.64 nmol/min; Km [17]: 1.38 µM; Km [18]: 1.17 µM; Vmax [19]: 0.83 nmol/min; Vmax [20]: 0.93 nmol/min; Km [21]: 1.2 µM; Km [22]: 1.45 µM

Continued, in another order:

inhibition [1] [%] | inhibition [2] [%] | Molecule | Activity [3] [%] | viability at 24 h, 50 µM [4] [%] | further results
78.8 | 73 | COc1cc(-c2cc3ccccc3c(=O)o2)ccc1O | 47.8 | 65 | IC50 [5]: 22.8 µM
35.6 | 75 | COc1cc(-c2cc3cccc(O)c3c(=O)o2)ccc1O | 36.2 | 79.8 | –
59.1 | 44 | COc1ccc(-c2cc3cccc(O)c3c(=O)o2)cc1O | 17.8 | 77.4 | IC50 (Prostaglandin E synthase): 11.3 µM
40.9 | 74 | O=c1oc(-c2ccc(O)c(O)c2)cc2cccc(O)c12 [THUNBERGINOL A] | 49 | 68.7 | inhibition [6]: 75%; inhibition [7]: 17%; inhibition (HeLa [8]): Active; fold change (FC) (HeLa [9]): 9.6; inhibition (HeLa [10]): Active; fold change (FC) (HeLa [11]): 1; fold change (FC) (HeLa [12]): 1; fold change (FC) (HeLa [13]): 1
72 | 73 | COc1cc(-c2cc3ccccc3c(=O)o2)cc(OC)c1OC | 15.8 | 75.7 | IC50 [5]: 20.9 µM; IC50 (Prostaglandin E synthase): 9.3 µM
36.2 | 14 | COc1cc(O)c2c(=O)oc(-c3cc(OC)c(OC)c(OC)c3)cc2c1 | 15.4 | 60.5 | –
80 to 80.3 | 68 | COc1cc(-c2cc3cccc(O)c3c(=O)o2)cc(OC)c1OC | 12 to 12.4 | 80.2 | IC50 [5]: 12.4 µM; inhibition [14]: Active
